Test results published in ChEMBL document CHEMBL1817584, “Synthesis of novel fluconazoliums and their evaluation for antibacterial and antifungal activities” (2011).
In brackets after ≈: the same amount, converted by molar mass.

Assays:
Bacillus subtilis = experiment: Antibacterial activity against Bacillus subtilis ATCC 21216 after 24 hrs by twofold serial dilution method; type: functional; conditions: ATCC 21216, 24 h
Summary of the method: (§1)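 Each bacterial suspension was adjusted with sterile saline to 1 × 10⁵ CFU. Compounds were first dissolved in DMSO as stock solutions, then diluted in Mueller–Hinton broth in twofold steps (8, 4, 2, 1, 0.5, 0.25). Dilutions were inoculated and incubated at 37 °C for 24 h, and MIC was read. DMSO plus inoculum without drug served as a solvent control.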

Staphylococcus aureus [1] = experiment: Antibacterial activity against methicillin-resistant Staphylococcus aureus N315 after 24 hrs by twofold serial dilution method; type: functional; conditions: N315, 24 h
Summary of the method: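 Compounds were dissolved in DMSO as stock, then diluted twofold in Mueller–Hinton broth. Chloromycin and norfloxacin were run as reference drugs. The inoculum was adjusted in sterile saline to 1 × 10⁵ CFU, and a DMSO-plus-inoculum well served as solvent control. Plates were incubated at 37 °C for 24 h and read as MIC.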

Bacillus [2] = experiment: Antibacterial activity against Bacillus proteus ATCC 13315 after 24 hrs by twofold serial dilution method; type: functional; conditions: ATCC 13315, 24 h; summary of the method: as §1
Aspergillus fumigatus [3] = experiment: Antifungal activity against Aspergillus fumigatus ATCC 96918 after 24 hrs by twofold serial dilution method; type: functional; conditions: ATCC 96918, 24 h
Summary of the method: (§2)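 A fungal spore suspension was made in sterile distilled water from a 1-day-old culture grown on Sabouraud agar, then tested against serial dilutions of compounds (DMSO stocks) to determine MIC.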

Pseudomonas aeruginosa = experiment: Antibacterial activity against Pseudomonas aeruginosa ATCC 27853 after 24 hrs by twofold serial dilution method; type: functional; conditions: ATCC 27853, 24 h; summary of the method: as §1
Staphylococcus aureus [4] = experiment: Antibacterial activity against Staphylococcus aureus ATCC 6538 after 24 hrs by twofold serial dilution method; type: functional; conditions: ATCC 6538, 24 h; summary of the method: as §1
Candida albicans = experiment: Antifungal activity against Candida albicans ATCC 76615 after 24 hrs by twofold serial dilution method; type: functional; conditions: ATCC 76615, 24 h; summary of the method: as §2
Escherichia coli [5] = experiment: Antibacterial activity against Escherichia coli ATCC 8099 after 24 hrs by twofold serial dilution method; type: functional; conditions: ATCC 8099, 24 h; summary of the method: as §1
Bacillus [6] = experiment: Ratio of Chloromycin MIC to compound MIC for Bacillus proteus ATCC 13315; type: functional
Escherichia coli [7] = experiment: Ratio of Chloromycin MIC to compound MIC for Escherichia coli ATCC 8099; type: functional
Aspergillus fumigatus [8] = experiment: Ratio of Fluconazole MIC to compound MIC for Aspergillus fumigatus ATCC 96918

Row | Structure (SMILES) | MIC (Bacillus subtilis) [µg/mL] | MIC (Staphylococcus aureus [1]) [µg/mL] | MIC (Bacillus [2]) [µg/mL] | MIC (Aspergillus fumigatus [3]) [µg/mL] | MIC (Pseudomonas aeruginosa) [µg/mL] | MIC (Staphylococcus aureus [4]) [µg/mL] | MIC (Candida albicans) [µg/mL] | MIC (Escherichia coli [5]) [µg/mL] | Ratio (Bacillus [6]) | Ratio (Escherichia coli [7]) | Ratio (Aspergillus fumigatus [8])
1 | BrCCOc1ccc2ccccc2c1 | > 256 | > 256 | > 256 | > 256 | > 256 | 256 (≈ 1020 µM) | > 256 | 256 (≈ 1020 µM) |  |  | 
2 | O=C1c2cccc3c(Br)ccc(c23)C(=O)N1CCCBr | > 256 | > 256 | > 256 | 128 (≈ 322 µM) | > 256 | 128 (≈ 322 µM) | > 256 | 256 (≈ 645 µM) |  |  | 
3 | O=C1c2cccc3c(Br)ccc(c23)C(=O)N1CCCCCCBr | > 256 | > 256 | > 256 | 256 (≈ 583 µM) | > 256 | 256 (≈ 583 µM) | > 256 | > 256 |  |  | 
4 | CCCC[n+]1cnn(CC(O)(Cn2c[n+](CCCC)cn2)c2ccc(F)cc2F)c1.[Br-].[Br-] | > 256 | > 256 | 256 | > 256 | 256 | > 256 | 128 | 128 |  |  | 
5 | CCCCCCCCCCCC[n+]1cnn(CC(O)(Cn2c[n+](CCCCCCCCCCCC)cn2)c2ccc(F)cc2F)c1.[Br-].[Br-] | > 256 | 32 | 8 | > 256 | 8 | 2 | 2 | 2 |  |  | 
6 | CCCCCCCCCCCCCCCC[n+]1cnn(CC(O)(Cn2c[n+](CCCCCCCCCCCCCCCC)cn2)c2ccc(F)cc2F)c1.[Br-].[Br-] | 128 | 128 | 256 | > 256 | 128 | 8 | 4 | 8 |  |  | 
7 | OC(Cn1c[n+](Cc2ccc(F)cc2F)cn1)(Cn1c[n+](Cc2ccc(F)cc2F)cn1)c1ccc(F)cc1F.[Br-].[Br-] | 256 | 256 | 128 | > 256 | > 256 | 64 | 128 | 64 |  |  | 
8 | OC(Cn1c[n+](Cc2ccc(Cl)cc2Cl)cn1)(Cn1c[n+](Cc2ccc(Cl)cc2Cl)cn1)c1ccc(F)cc1F.[Cl-].[Cl-] | 16 | 4 | 0.5 | 128 | 4 | 8 | 16 | 4 | 32 |  | 
9 | OC(Cn1c[n+](Cc2ccc(Cl)c(Cl)c2)cn1)(Cn1c[n+](Cc2ccc(Cl)c(Cl)c2)cn1)c1ccc(F)cc1F.[Cl-].[Cl-] | 32 | 64 | 8 | 128 | 16 | 8 | 4 | 32 |  |  | 
10 | OC(Cn1c[n+](Cc2ccccc2Cl)cn1)(Cn1c[n+](Cc2ccccc2Cl)cn1)c1ccc(F)cc1F.[Cl-].[Cl-] | 256 | 256 | 8 | 32 | > 256 | 32 | 128 | 128 |  |  | 
11 | OC(Cn1c[n+](Cc2cccc(Cl)c2)cn1)(Cn1c[n+](Cc2cccc(Cl)c2)cn1)c1ccc(F)cc1F.[Cl-].[Cl-] | 64 | 32 | 128 | 256 | 64 | 4 | 4 | 32 |  |  | 
12 | OC(Cn1c[n+](Cc2ccc(Cl)cc2)cn1)(Cn1c[n+](Cc2ccc(Cl)cc2)cn1)c1ccc(F)cc1F.[Cl-].[Cl-] | 256 | > 256 | 256 | 64 | 16 | 64 | 256 | 256 |  |  | 
13 | F[P-](F)(F)(F)(F)F.F[P-](F)(F)(F)(F)F.OC(Cn1c[n+](Cc2ccc(Cl)cc2Cl)cn1)(Cn1c[n+](Cc2ccc(Cl)cc2Cl)cn1)c1ccc(F)cc1F | 32 | 32 | 1 | 256 | 64 | 32 | 128 | ≤ 0.25 |  | 256 | 
14 | OC(Cn1c[n+](Cc2ccc(Cl)cc2Cl)cn1)(Cn1c[n+](Cc2ccc(Cl)cc2Cl)cn1)c1ccc(F)cc1F.[Br-].[Br-] | 32 | 64 | 4 | 128 | 64 | 64 | 64 | 16 |  |  | 
15 | OC(Cn1c[n+](Cc2ccc(Cl)cc2Cl)cn1)(Cn1c[n+](Cc2ccc(Cl)cc2Cl)cn1)c1ccc(F)cc1F.[I-].[I-] | 64 | 64 | 4 | 32 | 32 | 16 | 64 | 4 |  |  | 
16 | Cc1cccc(C[n+]2cnn(CC(O)(Cn3c[n+](Cc4cccc(C)c4)cn3)c3ccc(F)cc3F)c2)c1.[Br-].[Br-] | 256 | 256 | 256 | 256 | 256 | 16 | 64 | 128 |  |  | 
17 | OC(Cn1c[n+](Cc2ccccc2)cn1)(Cn1c[n+](Cc2ccccc2)cn1)c1ccc(F)cc1F.[Br-].[Br-] | 256 | 128 | 128 | 128 | 128 | 256 | 256 | 256 |  |  | 
18 | O=[N+]([O-])c1ccc(C[n+]2cnn(CC(O)(Cn3c[n+](Cc4ccc([N+](=O)[O-])cc4)cn3)c3ccc(F)cc3F)c2)cc1.[Br-].[Br-] | 128 | 256 | 128 | 128 | 128 | 64 | 128 | 64 |  |  | 
19 | O=C1c2cccc3c(Br)ccc(c23)C(=O)N1CCC[n+]1cnn(CC(O)(Cn2c[n+](CCCN3C(=O)c4cccc5c(Br)ccc(c45)C3=O)cn2)c2ccc(F)cc2F)c1.[Br-].[Br-] | 64 | 4 | 32 | 16 | 16 | 8 | 8 | 8 |  |  | 8
20 | O=C1c2cccc3c(Br)ccc(c23)C(=O)N1CCCCCC[n+]1cnn(CC(O)(Cn2c[n+](CCCCCCN3C(=O)c4cccc5c(Br)ccc(c45)C3=O)cn2)c2ccc(F)cc2F)c1.[Br-].[Br-] | 64 | 16 | 64 | 32 | 32 | 8 | 16 | 8 |  |  | 8
21 | Fc1ccc(Cn2cncn2)c(F)c1 | > 256 | > 256 | > 256 | > 256 | > 256 | > 256 | > 256 | > 256 |  |  | 
22 | O=C1c2cccc3c(Br)ccc(c23)C(=O)N1CCCCCCn1cncn1 | > 256 | > 256 | > 256 | > 256 | > 256 | > 256 | > 256 | > 256 |  |  | 
23 | CCCCCCCC[n+]1cnn(Cc2ccc(F)cc2F)c1.[Br-] | 64 | 16 | 8 | 32 | 16 | 8 | 32 | 16 |  |  | 
24 | Fc1ccc(Cn2c[n+](Cc3ccc(Cl)cc3Cl)cn2)c(F)c1.[Br-] | 128 | > 256 | 64 | > 256 | 128 | > 256 | > 256 | 128 |  |  | 
25 | Fc1ccc(Cn2c[n+](CCOc3ccc4ccccc4c3)cn2)c(F)c1.[Br-] | 64 | 64 | 16 | 128 | 8 | 16 | 32 | 8 |  |  | 
26 | O=C1c2cccc3c(Br)ccc(c23)C(=O)N1CCCCCCn1c[n+](Cc2ccc(F)cc2F)cn1.[Br-] | 128 | 64 | 16 | 64 | 8 | 16 | 64 | 32 |  |  | 
27 | OC(Cn1cncn1)(Cn1cncn1)c1ccc(F)cc1F [FLUCONAZOLE] |  |  |  | 256 (≈ 836 µM) |  |  | 0.5 (≈ 1.63 µM) |  |  |  | 
28 | CCn1cc(C(=O)O)c(=O)c2cc(F)c(N3CCNCC3)cc21 [NORFLOXACIN] | 1 (≈ 3.13 µM) | 1 (≈ 3.13 µM) | 1 (≈ 3.13 µM) |  | 2 (≈ 6.26 µM) | 8 (≈ 25.1 µM) |  | 0.5 (≈ 1.57 µM) |  |  | 
